Screening data deposited in PubChem BioAssay by several laboratories.
UPR XBP1 act – activators of adaptive XBP1 UPR arm, primary screen, cell-based, CHO-XBP1 luciferase reporter, luminescence, uHTS. activation, % at 20 µM. 330,000 compounds, 0.33% hits. IRE1-XBP1 UPR activation; percent of tunicamycin response, DMSO as zero. AID 463104, 2010;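 active = versus positive control, 20 µM dose yields 30% or more activation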;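 also: 100% = tunicamycin at 10 µg/mL and 0% = DMSO only wells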
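Assay system: IRE1-XBP1 luciferase reporter CHO line. Input: 1000 cells/well. Buffer or medium: F12 with 10% serum. Doses: 20 µM, 1% DMSO. Times: overnight seeding at 37 °C, 6 h compound treatment at 37 °C. Technique: Steady-Glo luciferase glow luminescence, 10 min after reagent addition.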
V-ATPase pH – regulators of yeast V-ATPase proton pumping, primary screen, pHLuorin cytosolic pH fluorescence; 350,000 compounds, 0.37% hits; response, % at 10 µM; S. cerevisiae; in the data active = response mostly above about 7.3%, no sharp cut-off; inactive = mostly below about 5.4%; also: actives read high
CHOP inhibitor – inhibitors of CHOP promoter induction, primary screen, cell-based, unfolded protein response, luciferase reporter | CHO-K1 CHOP-promoter luciferase, tunicamycin-induced, 15-18 h | inhibition, % at 10 µM | 220,000 compounds, 3.8% hits | AID 2732, 2010;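 active = compounds that reduced the stress-induced luciferase reporter signal by more than about 70% of percent inhibition, limit read from the data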;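 also: 0% = tunicamycin plus vehicle and 100% = wells without tunicamycin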
CHOP UPR activ – activators of apoptotic CHOP UPR arm, primary screen, cell-based, CHO-CHOP luciferase reporter, luminescence, uHTS | UPR activation; percent of tunicamycin response over DMSO baseline | activation, % at 10 µM | 330,000 compounds, 0.34% hits | AID 449763, 2010;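 active = at 10 µM dose, activation of 40% or more, normalized to positive control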;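 also: 100% = tunicamycin at 10 µg/mL and 0% = DMSO alone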
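System: CHO-CHOP luciferase reporter cell line; amount: 500 cells/well; buffer or medium: F12 medium containing 10% fetal bovine serum; incubation: 6 h compound exposure at 37 °C after overnight seeding; measured by: luciferase luminescence after 10 min with Steady-Glo reagent; evaluation: % reporter activation, DMSO baseline versus tunicamycin full activation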
Tb MetRS inh – T. brucei MetRS inhibitors, primary screen, biochemical, luminescence | methionyl-tRNA synthetase (Trypanosoma brucei brucei) | purified T. brucei MetRS, ATP depletion, Kinase-Glo luminescence | inhibition, % at 11.9 µM | 360,000 compounds, 0.4% hits | AID 624268, 2012;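 active = inhibition above a per-plate cutoff of the control wells' mean inhibition plus 3 SD, cut at about 5.5% in these data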;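 also: 0% = DMSO wells median and 100% = median of wells with control inhibitor compound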
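Material – parasite MetRS enzyme · Medium – HEPES-MgCl2-KCl buffer plus DTT, spermine, BSA, pyrophosphatase · Reagent – ATP, methionine and E. coli bulk tRNA substrates · Times – 15 min enzyme-compound preincubation, 2 h reaction, 10 min detection, 25 °C · Measured by – luminescence of leftover ATP · Evaluation – percent inhibition relative to median high and low control wells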
CHOP confirm – retest of CHOP induction inhibitors, confirmation, cell-based. CHO-CHOP promoter luciferase reporter, tunicamycin-induced, luminescence. 2,100 compounds, 45% hits. shares compounds with CHOP inhibitor. inhibition, % at 10 µM;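 active = mean of three repeat readings of reporter signal inhibition above a set limit, cut at about 70% in these data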;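 also: 0% = tunicamycin plus vehicle and 100% = wells lacking tunicamycin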
CHOP UPR conf – activators of apoptotic CHOP UPR arm, confirmation, cell-based, CHO-CHOP luciferase reporter, single concentration. shares compounds with CHOP UPR activ. CHO-CHOP cells, CHOP-luciferase reporter luminescence; percent of tunicamycin response, DMSO as zero. activation, % at 10 µM. 1,000 compounds, 64% hits. AID 463112, 2010; in the data active = activation above about 33%;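 also: 0% = DMSO wells and 100% = tunicamycin 10 µg/mL wells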
TbMetRS confirm – T. brucei MetRS inhibitors, confirmation, biochemical, luminescence; shares compounds with Tb MetRS inh; T. brucei MetRS enzyme, luminescence (ATP depletion); inhibition, % at 11.9 µM; 1,400 compounds, 93% hits; AID 624412, 2012; in the data active = inhibition above about 7%
Jurkat tox – Jurkat T cell cytotoxicity, cytotoxicity control for T. brucei MetRS inhibitor project, luminescence, high throughput; shares compounds with Tb MetRS inh; AID 624413, 2012; Jurkat cells viability, ATP luminescence; inhibition, % at 8.3 µM; 1,400 compounds, 12% hits; in the data active = inhibition above about 15%;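 also: 0% = vehicle and 100% = reference inhibitor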
TbMetRS FP orth – T. brucei MetRS inhibitors, orthogonal assay for T. brucei MetRS inhibitor project, biochemical, fluorescence polarization | purified T. brucei MetRS | AID 651607, 2012 | shares compounds with Tb MetRS inh | inhibition, % at 11.9 µM | 1,400 compounds, 44% hits; in the data active = inhibition above about 17%;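 also: 0% = vehicle wells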
* = called active by the depositor; . = not tested or not shown. Shown is part of a subset that was picked to be rich in hits.

SMILES	UPR XBP1 act	V-ATPase pH	CHOP inhibitor	CHOP UPR activ	Tb MetRS inh	CHOP UPR conf	others
COc1ccc(C(=O)NC(=S)NNC(=O)c2cnccn2)cc1	1	1	39	0	0	.
Cc1ccc2cccc(NS(=O)(=O)c3ccccc3)c2n1	0	.	.	446*	.	94*
CCCn1c(CC)nc([N+](=O)[O-])c1S(=O)(=O)c1ccccc1	-6	3	34	104*	-1	71*
CC(C)(O)C#Cc1ccc(CN2CCC(n3nccc3NC(=O)C3CC3)CC2)cc1	-7	-2	.	2	0	.
O=S(=O)(Nc1cccc2ccccc12)c1ccccc1	2	-1	20	1	-1	.
Cc1coc2c1C(=O)C(=O)c1c-2ccc2c(C)cccc12	13	2	30	62*	0	37*
O=C(Nc1ccccc1)Nc1ccc(Oc2cccnc2)nc1	1	1	-8	4	2	.
O=C(Nc1ccc(C(=O)N2CCOCC2)cc1)Nc1cccc2ccccc12	0	-3	-6	1	0	.
Cc1cccc(C)c1NC(=O)CN(C)C(=O)c1ccc(-n2cncn2)c([N+](=O)[O-])c1	3	-9	.	-1	0	.
Cc1cccc(C)c1-n1nnnc1C1(C)CCC(=O)N1Cc1cccc(C(F)(F)F)c1 (stereo not drawn)	.	.	.	.	-1	.
Cc1ccc2[nH]cc(C(=O)CCl)c2c1	-6	0	47	348*	1	189*
S=c1[nH]nc(-c2cc(-c3ccccc3)n[nH]2)n1/N=C/C(Br)=C/c1ccccc1	12	-23	-14	109*	0	130*
O=C(Nc1ccccc1)Nc1cc(OCC(F)(F)F)cc(OCC(F)(F)F)c1	.	4	107*	.	6.9*	.	CHOP confirm=126*;TbMetRS confirm=15*;Jurkat tox=89*;TbMetRS FP orth=72*
CC(C)(C)c1ccc2c(c1)OC(C(=O)N/N=C/c1ccc([N+](=O)[O-])o1)CO2 (stereo not drawn)	2	-3	14	81*	0	0
O=C(CCN1C(=O)c2cccc([N+](=O)[O-])c2C1=O)Nc1nccs1	9	3	8	2	0	.
O=S(=O)(Nc1cccc2cccnc12)c1ccccc1	-9	0	.	368*	0	58*
CCOC(=O)C(=Cc1ccc(-n2cncn2)cc1)C(=O)OCC	-3	0	10	119*	0	93*
CCCNC(=O)c1ccc(N2CCC3(CC2)CC(c2cccc(Br)c2)=NO3)c([N+](=O)[O-])c1	-2	-3	.	5	0	.
CCc1cc2c(SCC(=O)N(C)C3CCS(=O)(=O)C3)ncnc2s1 (stereo not drawn)	-3	-4	0	-2	0	.
O=C(CSc1nc(=O)n2ccccc2n1)N1CCCCCC1	-2	1	.	3	0	.
CCn1c(O)c(C2=c3ccccc3=NC2=O)c2cc(Br)ccc21	-7	.	23	111*	.	83*
COc1ccc(CC(=O)OC(C)CN2CCCC2)cc1 (stereo not drawn)	1	6	10	0	-2	.
CC(C)(C)C(=O)N1CCN(c2ccc(NC(=O)c3ccc([N+](=O)[O-])o3)cc2)CC1	2	-2	.	59*	0	87*
Cc1ccc(C(=O)Oc2coc(CSc3nnc(NC(=O)C4CC4)s3)cc2=O)cc1	0	0	40	1	0	.
Cc1ccc2nc(Cl)c3nnnn3c2c1	-7	10.0*	105*	139*	0	-7
SMILES	UPR XBP1 act	V-ATPase pH	CHOP inhibitor	CHOP UPR activ	Tb MetRS inh	CHOP UPR conf	others
CCO[C@H]1OC(C(=O)N2CCOCC2)=C[C@@H](C2CC2)[C@@H]1CCCO	0	0	13	1	0	.
Cc1cccc(C)c1NC(=O)CNC(=O)c1ccccc1	0	-3	.	1	0	.
Cc1ccc(S(=O)(=O)Nc2cccc3cccnc23)c([N+](=O)[O-])c1	-4	1	.	404*	-1	743*
COc1cc(Cl)c(NC2=CC(=O)C(=O)c3ccccc32)c(OC)c1	13	0	.	51*	0	18
COc1ccc(NC(=O)CN(C)CC(=O)Nc2sc3c(c2C#N)CCC3)cc1	2	0	.	-1	0	.
Cc1nc([N+](=O)[O-])c(Br)n1CC(=O)c1ccc(Cl)cc1	-6	-1	-64	58*	-1	60*
COc1ccccc1S(=O)(=O)N(C)C[C@@H]1OCc2cnnn2CCCC(=O)N([C@H](C)CO)C[C@H]1C	.	-1	.	.	-1	.
COc1ccc(NS(=O)(=O)c2ccc3ccccc3c2)c2ncccc12	3	4	.	137*	0	418*
COc1ccc([N+](=O)[O-])cc1NC(=O)c1ccc(N(Cc2ccccc2Cl)S(C)(=O)=O)cc1	-1	1	8	1	0	.
Cc1ccc2c(C(=O)CCl)c(C)[nH]c2c1	-6	2	-220	479*	-1	274*
O=S(=O)(Nc1cccc2cccnc12)c1ccc(S(=O)(=O)N2CCCC2)cc1	-7	-6	-33	134*	0	99*
Cc1ccc(-c2csc(NC(=O)CSc3nnc4c(n3)[nH]c3ccccc34)n2)cc1	.	1	101*	.	7.7*	.	CHOP confirm=50;TbMetRS confirm=15*;Jurkat tox=18*;TbMetRS FP orth=9
CCCCNC(=O)NS(=O)(=O)c1ccc(C)cc1	-6	-3	0	-3	-1	.
N=c1n(Cc2ccccc2)c2ccccc2n1CC(O)COc1ccc(Cl)cc1Cl (stereo not drawn)	3	-6	109*	24	10*	.	CHOP confirm=92*;TbMetRS confirm=19*;Jurkat tox=77*;TbMetRS FP orth=9
